{
  "source": "ChEMBL document CHEMBL2203264",
  "about": "“Optimization of imidazo[4,5-b]pyridine-based kinase inhibitors: identification of a dual FLT3/Aurora kinase inhibitor as an orally bioavailable preclinical development candidate for the treatment of acute myeloid leukemia” (J Med Chem, 2012)",
  "key": {"[1]": {"target": "Proto-oncogene tyrosine-protein kinase receptor Ret (Homo sapiens) (UniProt P07949)", "sequence (P07949 whole entry)": "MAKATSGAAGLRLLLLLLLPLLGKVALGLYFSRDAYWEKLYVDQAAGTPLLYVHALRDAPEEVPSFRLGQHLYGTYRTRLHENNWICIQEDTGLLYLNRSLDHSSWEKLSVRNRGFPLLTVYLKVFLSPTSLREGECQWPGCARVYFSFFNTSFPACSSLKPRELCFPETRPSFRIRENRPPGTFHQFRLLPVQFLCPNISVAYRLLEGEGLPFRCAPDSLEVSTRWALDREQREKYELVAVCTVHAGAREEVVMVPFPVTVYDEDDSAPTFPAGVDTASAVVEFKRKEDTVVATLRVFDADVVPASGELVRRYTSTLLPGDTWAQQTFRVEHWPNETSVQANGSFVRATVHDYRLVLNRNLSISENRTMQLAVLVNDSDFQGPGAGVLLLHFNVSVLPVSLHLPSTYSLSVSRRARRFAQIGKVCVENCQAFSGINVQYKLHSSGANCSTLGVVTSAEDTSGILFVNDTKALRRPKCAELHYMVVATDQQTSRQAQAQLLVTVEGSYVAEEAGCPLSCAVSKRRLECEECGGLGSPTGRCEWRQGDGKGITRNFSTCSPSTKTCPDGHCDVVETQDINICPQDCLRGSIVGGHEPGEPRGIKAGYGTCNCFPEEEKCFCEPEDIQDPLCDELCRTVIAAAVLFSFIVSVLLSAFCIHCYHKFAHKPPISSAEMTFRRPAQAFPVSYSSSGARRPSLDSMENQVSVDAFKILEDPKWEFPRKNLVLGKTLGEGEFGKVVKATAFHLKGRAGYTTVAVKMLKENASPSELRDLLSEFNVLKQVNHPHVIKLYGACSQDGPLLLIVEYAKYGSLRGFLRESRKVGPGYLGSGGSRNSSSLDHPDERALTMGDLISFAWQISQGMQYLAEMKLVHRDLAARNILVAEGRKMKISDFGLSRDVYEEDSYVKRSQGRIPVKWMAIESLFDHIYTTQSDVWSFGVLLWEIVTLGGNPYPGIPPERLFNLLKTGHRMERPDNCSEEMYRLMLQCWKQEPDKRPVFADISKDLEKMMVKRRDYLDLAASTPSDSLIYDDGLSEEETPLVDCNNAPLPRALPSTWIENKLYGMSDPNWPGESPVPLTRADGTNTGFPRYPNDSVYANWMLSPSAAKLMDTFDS", "experiment": "Inhibition of RET at 1 uM", "outline": "(§1)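 KINOMEScan competition-binding panel of 442 kinases (386 nonmutant) tested at 1 μM. Binding is read as percent of control ligand competition; <10% of control counts as a hit for the S(10) score.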"}, "[2]": {"target": "Tyrosine-protein kinase JAK2 (Homo sapiens) (UniProt O60674)", "sequence (O60674 whole entry)": "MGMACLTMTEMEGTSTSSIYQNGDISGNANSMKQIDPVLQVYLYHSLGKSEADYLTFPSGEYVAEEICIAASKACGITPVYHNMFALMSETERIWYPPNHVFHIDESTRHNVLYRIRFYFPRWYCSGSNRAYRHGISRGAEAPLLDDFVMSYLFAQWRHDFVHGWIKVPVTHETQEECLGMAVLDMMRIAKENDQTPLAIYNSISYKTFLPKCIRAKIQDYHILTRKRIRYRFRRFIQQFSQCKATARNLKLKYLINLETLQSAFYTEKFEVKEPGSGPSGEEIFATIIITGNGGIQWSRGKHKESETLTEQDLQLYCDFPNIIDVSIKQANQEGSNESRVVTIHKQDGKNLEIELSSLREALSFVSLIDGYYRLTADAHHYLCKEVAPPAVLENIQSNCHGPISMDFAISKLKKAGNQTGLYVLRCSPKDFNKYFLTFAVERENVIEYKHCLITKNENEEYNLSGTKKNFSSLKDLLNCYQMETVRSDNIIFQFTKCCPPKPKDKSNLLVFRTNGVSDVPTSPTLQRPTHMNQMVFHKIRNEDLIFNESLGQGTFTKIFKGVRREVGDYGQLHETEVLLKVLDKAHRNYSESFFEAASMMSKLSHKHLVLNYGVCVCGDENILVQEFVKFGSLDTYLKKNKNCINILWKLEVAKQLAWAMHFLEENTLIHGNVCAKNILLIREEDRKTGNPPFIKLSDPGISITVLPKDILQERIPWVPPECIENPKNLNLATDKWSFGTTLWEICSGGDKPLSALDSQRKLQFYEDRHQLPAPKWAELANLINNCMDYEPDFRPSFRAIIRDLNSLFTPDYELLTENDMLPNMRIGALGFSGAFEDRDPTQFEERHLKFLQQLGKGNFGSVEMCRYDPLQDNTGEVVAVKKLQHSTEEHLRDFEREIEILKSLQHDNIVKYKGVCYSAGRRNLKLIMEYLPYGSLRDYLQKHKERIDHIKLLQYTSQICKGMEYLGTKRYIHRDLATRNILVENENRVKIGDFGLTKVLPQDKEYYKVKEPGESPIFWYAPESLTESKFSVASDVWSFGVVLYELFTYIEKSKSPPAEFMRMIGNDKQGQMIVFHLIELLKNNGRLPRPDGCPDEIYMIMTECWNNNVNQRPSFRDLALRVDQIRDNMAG", "experiment": "Inhibition of JAK2 at 1 uM", "outline": "as §1"}, "Mus musculus [3]": {"system": "Mus musculus", "experiment": "Inhibition of Histone H3 phosphorylation in tumor of human MV4-11 cells xenografted CrTacNCr-Fox1(nu) athymic mouse at 50 to 100 mg/kg, po bid for 4 days measured after 2 hrs post final dose", "format": "functional, organism-based", "outline": "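MV4-11 xenograft-bearing athymic mice dosed orally at 50 or 100 mg/kg twice daily for 4 days, starting 17 days after implantation. Tumors harvested 2 h after the final dose. Western blotting for phospho-histone H3 (S10) and phospho-Stat5 (Y694), with total histone H3, total Stat5 and GAPDH as loading controls.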"}, "MV4-11 [4]": {"system": "MV4-11", "experiment": "Antitumor activity against human MV4-11 cells xenografted in CrTacNCr-Fox1(nu) athymic mouse assessed as reduction in tumor relapse at 50 to 100 mg/kg, po bid administered 10 days post implantation daily for 7 days measured after 60 days", "format": "functional", "parameters": "scale not given: the % may be the effect or the level left", "conditions": "dose mg/kg 50-100", "outline": "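Female adult CrTacNcr-Fox1(nu) athymic mice, s.c. 10^7 FLT3-ITD-positive MV4-11 cells; treatment began at 10 days (mean tumor volume at least 100 mm^3). Oral 50 or 100 mg/kg in 10% DMSO, 20% PEG 400, 5% Tween 80, 65% water, or vehicle alone; n = 5 per group. Dosed twice daily for 7 days, then once daily for 4 days; study ended day 60.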"}, "MV4-11 [5]": {"system": "MV4-11", "experiment": "Antitumor activity against human MV4-11 cells xenografted in CrTacNCr-Fox1(nu) athymic mouse assessed as tumor growth inhibition at 100 mg/kg, po bid administered 10 days post implantation daily for 7 days measured after 11 days", "format": "functional, organism-based", "parameters": "dose 100 mg/kg", "outline": "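Female adult athymic nude mice implanted subcutaneously with 10^7 FLT3-ITD-positive MV4-11 cells; treatment started 10 days after implantation, once mean tumor volume was at least 100 mm^3. Oral dosing at 50 or 100 mg/kg (n = 5 per group), twice daily for 7 days, then once daily for a further 4 days. Vehicle: 10% DMSO, 20% PEG 400, 5% Tween 80, 65% water. Tumor volume followed to day 60.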"}, "[6]": {"experiment": "Lipophilicity, log D of the compound", "format": "physicochemical", "conditions": "octanol/water"}, "[7]": {"experiment": "Oral bioavailability in Balb/C mouse at 5 mg/kg", "format": "ADME, organism-based", "conditions": "in vivo", "outline": "(§2)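 Female Balb/C mice given 5 mg/kg po or iv in 10% DMSO, 5% Tween 20 in saline. Killed at 5, 15, 30 min and 1, 2, 4, 6, 24 h; plasma from cardiac blood. Methanol protein precipitation with olomoucine internal standard, then LC-MS (reverse-phase C18, positive ESI MRM).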"}, "Mus musculus [8]": {"system": "Mus musculus", "experiment": "Volume of distribution in Balb/C mouse at 5 mg/kg, iv and 5 mg/kg, po", "format": "ADME, organism-based", "conditions": "in vivo", "outline": "as §2"}, "[9]": {"experiment": "AUC (infinity) in Balb/C mouse at 5 mg/kg, iv", "format": "ADME, organism-based", "parameters": "time infinity, dose 5 mg/kg, route intravenous", "conditions": "plasma", "outline": "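Female Balb/C mice dosed iv at 5 mg/kg in 10% DMSO, 5% Tween 20 in saline. Mice killed at 5, 15, 30 min and 1, 2, 4, 6, 24 h. Plasma from cardiac blood was methanol-precipitated with olomoucine internal standard, then analysed by LC–MS (positive ESI MRM).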"}, "[10]": {"experiment": "Clearance in Balb/C mouse at 5 mg/kg, iv", "format": "ADME, organism-based", "parameters": "dose 5 mg/kg, route intravenous", "conditions": "in vivo", "outline": "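Female Balb/C mice given a single 5 mg kg^-1 iv dose in 10% DMSO, 5% Tween 20 in saline. Mice sacrificed at 5, 15, 30 min and 1, 2, 4, 6, 24 h. Plasma from cardiac blood, methanol protein precipitation with olomoucine internal standard, LC–MS (positive ESI MRM). Clearance given in L/h.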"}, "[11]": {"experiment": "Half life in Balb/C mouse at 5 mg/kg, iv", "format": "ADME, organism-based", "parameters": "dose 5 mg/kg, route intravenous", "conditions": "in vivo", "outline": "as §2"}, "Plasma": {"system": "Plasma", "experiment": "Plasma protein binding in mouse", "format": "ADME, cell-free"}, "Cytochrome P450 1A2": {"target": "T1, Cytochrome P450 1A2 (Homo sapiens, UniProt P05177)", "T1 sequence (P05177 whole entry)": "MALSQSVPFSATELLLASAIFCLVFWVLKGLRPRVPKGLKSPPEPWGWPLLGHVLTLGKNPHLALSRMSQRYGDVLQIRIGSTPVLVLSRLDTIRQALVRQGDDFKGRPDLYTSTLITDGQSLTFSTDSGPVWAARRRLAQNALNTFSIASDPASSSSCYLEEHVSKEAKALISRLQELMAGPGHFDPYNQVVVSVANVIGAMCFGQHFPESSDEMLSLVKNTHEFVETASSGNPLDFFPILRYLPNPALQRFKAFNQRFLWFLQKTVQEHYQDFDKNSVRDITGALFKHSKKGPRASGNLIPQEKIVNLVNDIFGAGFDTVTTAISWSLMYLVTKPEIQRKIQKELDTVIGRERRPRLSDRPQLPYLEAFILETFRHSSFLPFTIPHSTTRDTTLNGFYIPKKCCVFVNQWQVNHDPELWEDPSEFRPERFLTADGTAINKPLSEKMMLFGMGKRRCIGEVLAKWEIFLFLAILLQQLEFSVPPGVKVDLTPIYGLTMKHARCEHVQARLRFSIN", "experiment": "Inhibition of human liver microsome CYP1A2 by LC-MS-MS analysis"}, "Cytochrome P450 3A4": {"target": "Cytochrome P450 3A4 (Homo sapiens, UniProt P08684)", "sequence (P08684 whole entry)": "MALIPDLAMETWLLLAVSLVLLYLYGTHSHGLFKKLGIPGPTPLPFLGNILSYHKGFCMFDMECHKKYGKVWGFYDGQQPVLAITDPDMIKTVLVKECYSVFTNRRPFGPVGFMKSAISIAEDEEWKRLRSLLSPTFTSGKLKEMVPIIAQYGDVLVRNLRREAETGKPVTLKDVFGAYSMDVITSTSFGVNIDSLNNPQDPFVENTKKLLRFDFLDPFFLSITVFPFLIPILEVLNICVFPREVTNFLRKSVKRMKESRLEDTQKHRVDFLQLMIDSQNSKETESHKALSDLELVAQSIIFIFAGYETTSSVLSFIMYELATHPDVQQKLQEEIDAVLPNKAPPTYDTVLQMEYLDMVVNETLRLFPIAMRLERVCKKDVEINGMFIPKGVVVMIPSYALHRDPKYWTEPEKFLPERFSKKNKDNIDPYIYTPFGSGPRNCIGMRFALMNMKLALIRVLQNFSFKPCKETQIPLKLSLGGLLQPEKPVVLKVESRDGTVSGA", "experiment": "Inhibition of human liver microsome CYP3A4 by LC-MS-MS analysis", "format": "ADME", "outline": "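Pooled human liver microsomes (50 donors) at 0.5 mg/mL protein, 10 min incubation; metabolite detected by LC-MS/MS with positive ESI.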"}, "[12]": {"experiment": "Metabolic stability in human liver microsomes assessed as parent compound metabolism after 30 mins by LC-MS analysis", "format": "ADME, Microsome", "conditions": "read-out: Drug metabolism", "outline": "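Test compound at 10 μM with pooled mixed-gender human liver microsomes (1 mg/mL protein), NADPH 1 mM, UDPGA 2.5 mM and MgCl2 3 mM in 10 mM PBS at 37 °C for 0 and 30 min. Controls omit NADPH/UDPGA. Compound remaining measured by LC–MS; reported as percent of parent metabolized at 30 min.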"}, "[13]": {"experiment": "Metabolic stability in mouse liver microsomes assessed as parent compound metabolism after 30 mins by LC-MS analysis", "format": "ADME, Microsome", "conditions": "read-out: Drug metabolism", "outline": "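Male CD1 mouse liver microsomes (1 mg/mL protein) incubated with 10 μM compound plus NADPH 1 mM, UDPGA 2.5 mM and MgCl2 3 mM in 10 mM PBS at 37 °C for 0 and 30 min. NADPH/UDPGA-free controls included. LC–MS quantitation of remaining compound; reported as percent parent metabolized after 30 min.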"}, "[14]": {"experiment": "Half life in Sprague-Dawley rat at 5 mg/kg, iv", "format": "ADME, organism-based", "parameters": "dose 5 mg/kg, route intravenous", "conditions": "in vivo", "outline": "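Female Sprague-Dawley rats, 5 mg/kg. Oral vehicle 10% DMSO, 5% Tween 80, 20% PEG400 in water; iv vehicle 10% DMSO, 5% Tween 20, 85% saline, 0.3% 1 M HCl. Serial tail-vein plasma at 15, 30 min and 2, 4, 6, 24 h. Methanol precipitation with olomoucine internal standard, then LC-MS (C18 BEH, positive ESI MRM).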"}},
  "note": "Calls of active or inactive are those of the source. No cut-off for these calls is given here.",
  "data": [
    {"smiles": "Cc1nn(C)cc1-c1nc2c(N3CCN(Cc4ccc(Cl)cc4)CC3)c(Cl)cnc2[nH]1", "note": "[MOBINITINIB]", "values": [
      {"measurement": "inhibition", "setting": "[1]", "value": 1.8, "unit": "%"},
      {"measurement": "inhibition", "setting": "[2]", "value": 1.3, "unit": "%"},
      {"measurement": "inhibition", "setting": "Mus musculus [3]", "value": "Active"},
      {"measurement": "Activity", "setting": "MV4-11 [4]", "value": 60, "unit": "%"},
      {"measurement": "Activity", "setting": "MV4-11 [5]", "value": "Active"},
      {"measurement": "logD", "setting": "[6]", "value": 3.84},
      {"measurement": "bioavailability", "setting": "[7]", "value": 100, "unit": "%"},
      {"measurement": "Vd", "setting": "Mus musculus [8]", "value": 3.3, "unit": "L/kg"},
      {"measurement": "AUC(0-inf)", "setting": "[9]", "value": 3.75, "unit": "µM·h"},
      {"measurement": "clearance", "setting": "[10]", "value": 0.967, "unit": "mL/min"},
      {"measurement": "half-life", "setting": "[11]", "value": 0.84, "unit": "h"},
      {"measurement": "PPB", "setting": "Plasma", "value": 97.3, "unit": "%"},
      {"measurement": "IC50", "setting": "Cytochrome P450 1A2", "value": "> 10", "unit": "µM"},
      {"measurement": "IC50", "setting": "Cytochrome P450 3A4", "value": "> 10", "unit": "µM"},
      {"measurement": "metabolised at 0.5 h", "setting": "[12]", "value": 10, "unit": "%"},
      {"measurement": "metabolised at 0.5 h", "setting": "[13]", "value": 34, "unit": "%"},
      {"measurement": "half-life", "setting": "[14]", "value": 4.62, "unit": "h"}
    ]}
  ]
}
